Tested on: MS2 coat protein
Assay: apparent Kd, MS2 coat protein; higher = weaker binding; RNA-MaP array; FMN 200 µM where present
Outline: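 Stalled E. coli RNA polymerase transcribed each design on Illumina sequencing-chip clusters. The clusters were titrated with SNAP-549-labelled MS2 coat protein, starting at 0.7 or 1.5 nM and doubling up to 3 µM, first without ligand and then with constant ligand, in 100 mM Tris-HCl pH 7.5, 80 mM KCl, 4 mM MgCl2, BSA, DTT, yeast tRNA and Tween-20. Green signal was normalised to red-channel RNA signal and to the control-cluster median Fmax. The apparent Kd is the median of filtered binding-curve fits made for each cluster.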

[1] = designed as: ON switch for flavin mononucleotide, no ligand
[2] = ligand present: flavin mononucleotide, designed as: ON switch for flavin mononucleotide
[3] = designed as: OFF switch for flavin mononucleotide, no ligand
[4] = ligand present: flavin mononucleotide, designed as: OFF switch for flavin mononucleotide

Row | Sequence | apparent Kd [1] | apparent Kd [2] | apparent Kd [3] | apparent Kd [4]
1 | CUACUUAGCCAGAAGGCAAGAGGUACAUGAGGAUCACCCAUGUAGUGAUUGAGGAUAUGGCAAGGUUCUAUGGUGCGUCUAGCC | 7.53 nM | 5.12 nM | – | –
2 | AUAUAUAUAUAGAAGGUGCCAGCGAGAGCUGCACAUGAGGAUCACCCAUGUUGUCGGUGACGACGCAAGGAUAUAUAUAUAUAU | 34 nM | 15.4 nM | – | –
3 | GGGCAACAUGAGGAUCACCCAUGUGAGGAUAUGGGCCCGGGCCCGAAAGGGCCCGGGCCCAGAAGGCACAGCCC | – | – | 17.9 nM | 17.1 nM
4 | UUUAUAAAUUAGAAGGCAUGAUGAAUUACAAUAGACAUGAGGAUCACCCAUGUGUAUUCAUGUCAUGAGGAUAUAGUCAUAUAU | 8.91 nM | 6.45 nM | – | –
5 | GUCAGCUCGUGAGGAUAUACAACACUGCUUCUGCAGUGUAUUAAGAUCACAUGAGGAUCACCCAUGUAGAAGGCACGAGCUGAU | – | – | 12.8 nM | 234 nM
6 | CGAGUUUUUGAGAAGGCAUAUUAUAUUAUACCACAUGUUUACAUGAGGAUCACCCAUGUUUCCUAUGAGGAUAUCAGAAUGUCG | – | – | 9.34 nM | 7.33 nM
7 | GACUAGUAAGGAUAUCAAGUUCUCCACAUGAGGAUCACCCAUGUCGAUAACCUCUGACAAUGAGAAGGUGCUGACU | – | – | 35.1 nM | 31.9 nM
8 | GCUCACCGUCAGAAGGUACUUAAAAGUUGUGAGUAAGGAUAUGACAUGAGGAUCACCCAUGUAAACGUGGACUUUCACAUACAU | – | – | 13.5 nM | 59.1 nM
9 | GUUCUUCCUGUAAGGAUAUCCAUGUAUCAAAGCAUGGAGAAGGUACAUGAGGAUCACCCAUGUCACCCGCGUUA | – | – | 20.2 nM | 45.3 nM
10 | ACGACGAAAGUCGAACGAUGUACGAGAAGGACAUGAGGAUCACCCAUGUUAUCUGUUAUAGACAUGUAGGAUAUCGUACAUCGA | – | – | 8.25 nM | 26.8 nM
11 | GCAUGAGACUAAGGAUAUGAUGUACCUAUAUGUGACAUGAGGAUCACCCAUGUGGUAAGUAUGAUUCAGAAGGUAGAGACAUGC | 33.7 nM | 21.3 nM | – | –
12 | AAAAAGCGAGGAUAUGCAUAAGGACCCGGGAGGGAAAUCAAACAUGAGGAUCACCCAUGUAGAAGGCGCAAAAA | – | – | 16.1 nM | 23.3 nM
13 | UUGGACGUCGUAGGAUAUGUAGAAUAUUCCUACAUGAGGAUCACCCAUGUUGACAUGGAAGAAGGACAGAAGGACGAUGUCCAU | 6.97 nM | 5.37 nM | – | –
14 | CGGUGCUGAGGAUAUACAUGAGGAUCACCCAUGUGUGCCAGCUAGCUGACUGGCGCUUGUAGAAGGCAGUACUG | – | – | 12.1 nM | 24.4 nM
15 | AAUUAAUUAAUUAAUUGGACGAUACAUGAGGAUCACCCAUGUAAGGAUAUGCAGUGGAAUACACUGCAGAAGGUACAUACGUCC | – | – | 15.4 nM | 25.5 nM
16 | AUUUCGUUAGCAGGAUAUGGACAGGCCUGUCCGUAUUGAGUCAGUAACAUGAGGAUCACCCAUGUCCAGAAGGGCUCGAAGUUA | – | – | 8.15 nM | 15.8 nM
17 | AAAAUCAAUGCAGGAUAUACAUGAGGAUCACCCAUGUAGGUUGACCCUAAUACGGGCGAUUUGCAGUAGAAGGGCAAGAAGAAA | – | – | 50.7 nM | 63.4 nM
18 | GCAUGAUACUAGGAUAUCAGCAUACUUCAAUGUUGAGAAGGAGUAACAUGAGGAUCACCCAUGUAUCCAACAUG | – | – | 59.4 nM | 166 nM
19 | GGGAAGGGCGGAGGAUAUCGACAUGAGGAUCACCCAUGUAUCACCCAUGUAUGAGAAGGUUGGAAGGAUUAAAACGUGAGGGUC | – | – | 57.6 nM | 44.3 nM
20 | AUUUAGUGCGAGAAGGCGUGGUCACAUGAGGAUCACCCAUGUCAGUACACGAGGAUAUCGAUUCGCUGUGUAAACACAAGCGAC | 80.7 nM | 6.67 nM | – | –
21 | AUAUUUAUUUAGAAGGACAUGAGGAUCACCCAUGUCGCUGGGCGCGGGAAACCGUGCCCGGCCAUGUAGGAUAUAGAUAGAUAU | – | – | 8.78 nM | 9.88 nM
22 | AAACACGGACAUGAGGAUCACCCAUGUGGCGAAAGCCUUGGAAGAAGGCCGAUUGCAAAGCAAUCGGAGGAUAUUCAUACCGUG | – | 5.57 nM | – | –
23 | UCCUUGUCCUGAGGAUAUCCGCGGUUCCCAAAAGGAGAAGGCAGGACAUGAGGAUCACCCAUGUACCCAGAAAACGUGCAGAUU | – | – | 9.95 nM | 46.8 nM
24 | CUGUCGAUAUCAGGAUAUCGUUUACAUACAUGAGGAUCACCCAUGUAGAUGAUCAGCCUAAUAUACGAGAAGGGAUAUCGAUAG | 9.26 nM | 8.59 nM | – | –
25 | UUGGAGUACGUAGGAUAUGUAGGAUAUUCCUACAUGAGGAUCACCCAUGUAUGAAUGGAAGAAGGACAGAAGGACGUGCUCCAU | 19.8 nM | 13.9 nM | – | –
26 | UUGGACGUCGUAGGAUAUGUAGGAUAUUCCUACAUGAGGAUCACCCAUGUUGACAUGGAAGAAGGACAGAAGGACGAUCUCCAU | 360 nM | 5.49 nM | – | –
27 | AAAAAGUCAGGAUAUACAUGAGGAUCACCCAUGUAAAAAAAAGGGAAAAAAAAAAAGGGUAGAAGGGACGAAAA | – | – | 37.8 nM | 33 nM
28 | UCUCGUUUCGCAGGAUAUGCUGGUCGGUCAUAAACCGGCCACAUGAGGAUCACCCAUGUGCCACAGCAGAAGGGUGACACUAGA | 543 nM | 59 nM | – | –

From the EternaBench riboswitch data
